Assay outcomes as filed in PubChem.
Shown are actives, neighbours in structure and some others; about 2.2% of the full set was active somewhere.
UBC13 inh: blocks human UBC13 polyubiquitin chain formation; P61088; TR-FRET; inhibition, % at 20 µM; hit rate 0.47% among 330,000; in the data active = inhibition above about 45%, passing the limit was not always enough
Target sequence (P61088 whole entry, looked up): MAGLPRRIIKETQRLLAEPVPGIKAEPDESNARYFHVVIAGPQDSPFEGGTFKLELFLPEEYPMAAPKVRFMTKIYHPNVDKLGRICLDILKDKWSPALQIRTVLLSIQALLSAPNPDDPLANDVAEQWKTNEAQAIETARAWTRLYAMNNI
UBC9 SUMO inh: blocks human SUMOylation mediated by UBC9 | P63279 | hit rate 0.36% among 290,000 | HTRF SUMOylation assay, SAE1/SAE2 + UBC9, in vitro | inhibition, % at 35 µM | AID 2006; in the data active = inhibition above about 50%, passing the limit was not always enough
Target sequence (P63279 whole entry, looked up): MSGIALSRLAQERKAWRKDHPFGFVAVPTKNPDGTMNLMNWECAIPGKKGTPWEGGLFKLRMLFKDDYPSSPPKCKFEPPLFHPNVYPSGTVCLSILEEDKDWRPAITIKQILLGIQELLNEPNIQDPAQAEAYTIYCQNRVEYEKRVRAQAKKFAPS
Apaf-1 inh: blocks human Apaf-1 apoptosome activity | reconstituted apoptosome caspase-3 activity, DEVD-Rh110 fluorescence | inhibition, % at 20 µM | hit rate 0.71% among 330,000; active = inhibition of at least 40% at 20 µM;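 note: plate controls were DMSO wells for no effect and DEVD-CHO caspase inhibitor wells for full effect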
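Material: reconstituted apoptosome with Apaf-1, cytochrome c, caspase-9, procaspase-3, dATP; medium: pH 7.5 Hepes buffer with CHAPS, BSA, DTT; also added: cytochrome c and DEVD-Rh110 substrate; timing: 30 min plus 50 min, RT; signal: Rh110 fluorescence intensity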
Rin1-Abl PPI inh: inhibitors of human Rin1-Abl protein interaction; P00519+Q13671; TR-FRET Rin1/Abl binding, biochemical; inhibition, % at 7.35 µM; hit rate 0.4% among 360,000; AID 588664; in the data active = inhibition above about 5%, passing the limit was not always enough
GSTO1 counter: counter-screen for RBBP9 inhibitors: inhibitors of human GSTO1; recombinant GSTO1, activity-based probe fluorescence polarization; inhibition, % at 5.96 µM; hit rate 1.1% among 300,000;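 active = inhibition above the campaign mean inhibition plus 3 SD, cut at about 35% in these data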;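 note: 0% = GSTO1-1 with DMSO and 100% = wells lacking GSTO1-1 enzyme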
Target sequence (P78417 whole entry, looked up): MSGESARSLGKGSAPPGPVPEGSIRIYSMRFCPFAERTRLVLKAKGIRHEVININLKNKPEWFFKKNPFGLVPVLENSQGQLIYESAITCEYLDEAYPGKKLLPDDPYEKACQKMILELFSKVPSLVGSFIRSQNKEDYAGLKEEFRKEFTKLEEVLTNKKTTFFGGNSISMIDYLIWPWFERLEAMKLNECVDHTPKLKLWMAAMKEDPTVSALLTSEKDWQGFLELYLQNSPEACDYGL
PAD4 FP inh: inhibitors of human PAD4; Q9UM07; recombinant PAD4, RCA probe fluorescence polarization; AID 485272; hit rate 0.41% among 330,000; inhibition, % at 6.36 µM;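 active = percent inhibition above a cutoff equal to the mean of all tested compounds plus 3 SD, cut at about 15% in these data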;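 note: 0% = PAD4 with RCA probe and DMSO and 100% = probe without PAD4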
GSTO1 inh conf: confirmation of human GSTO1 inhibitors; shares compounds with GSTO1 counter; recombinant GSTO1, probe fluorescence polarization; inhibition, % at 5.96 µM; hit rate 54% among 2,400; AID 2176;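 active = inhibition above the primary screen's cutoff, its mean inhibition plus 3 SD, cut at about 35% in these data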;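 note: loss of polarization as inhibitors block binding of rhodamine sulfonate ester activity probe; 0% = GSTO1 with DMSO and 100% = wells lacking GSTO1 enzyme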
* hit, by the source's call; . = no result given.

SMILES	UBC13 inh	UBC9 SUMO inh	Apaf-1 inh	Rin1-Abl PPI inh	GSTO1 counter	PAD4 FP inh	GSTO1 inh conf
Oc1ccc(-c2nc3ccccc3s2)c(O)c1	32.8	12.1	0.4	-24.6	-2.6	-4.5	.
Cc1cc(O)c(-c2cc(O)c(C)cc2O)cc1O	-2.3	5.9	2.5	7.3	82.1*	-0.7	7.9
O=C(c1c[nH]c2ccc(S(=O)(=O)N3CCOCC3)cc2c1=O)N1CCCC1	6.2	11.8	-9.2	2.1	5.7	-0.5	.
CCCCCCCC(=O)O	-1.1	.	-3.3	-3.1	.	-0.7	.
COc1ccc(N2CCN(c3ccc(NC(=O)/C=C\C(=O)O)cc3)CC2)cc1	-7.0	3.8	-1.6	2.5	74.0*	30.3*	3.5
CCN(CC)Cc1c(O)ccc2c(=O)c(Oc3ccccc3OC)coc12	14.1	52.2*	29.5	-1.3	5.0	-1.1	.
CC(C)NC(=O)COc1coc(CN2CCN(C(=O)c3ccco3)CC2)cc1=O	-0.3	.	-5.3	-0.5	6.0	-0.8	.
O=C(Cc1ccc2c(c1)OCCO2)c1c(O)cc(O)cc1O	-7.1	12.0	-7.4	1.6	51.5*	-5.0	34.8
COc1ccc(/C=C/C(=O)Nc2ccc(N3CCOCC3)cc2)cc1	.	18.3	.	-2.7	1.0	-0.9	.
CC(C)N1CC(C(=O)Nc2ccc(Cl)cc2Cl)CC1=O (centres undefined)	.	.	.	-1.9	.	.	.
Cc1ccc(C(=O)N2CCCC(CCC(=O)N3CCN(c4ccccn4)CC3)C2)cn1 (centres undefined)	4.6	18.4	1.8	0.8	-1.4	-2.5	.
CC(OC(=O)c1ccc([N+](=O)[O-])s1)C(=O)Nc1ncc(Cl)cc1Cl (centres undefined)	11.6	-6.3	34.4	-0.8	46.4*	-4.2	9.7
Cc1c(O)ccc2c(CC(=O)N[C@@H](Cc3ccc(O)cc3)C(=O)O)cc(=O)oc12	16.7	53.1*	5.2	-1.0	.	.	.
COc1ccc(-n2nc3cc(C)c(N)c(Br)c3n2)cc1	-12.6	73.2	20.2	-2.3	16.9	-1.1	.
Cc1ccc(N2CCN(S(=O)(=O)c3c(C)nc4sccn4c3=O)CC2C)cc1 (centres undefined)	.	.	.	5.0	.	.	.
O=c1oc2ccccc2c2oc3cc(O)c(O)cc3c12	13.8	25.4	-8.3	-3.1	48.9*	4.4	13.7
CCOc1ccc(C2NCCc3cc(OC)c(OC)cc32)cc1OC (centres undefined)	2.8	15.1	-2.2	-1.9	5.0	0.4	.
Oc1ccc(/C=N/Nc2nc(N3CCCC3)nc(N3CCCC3)n2)cc1O	4.6	-0.1	6.1	-3.5	56.1*	1.5	.
Cc1ccc(NC(=O)CC(N)=S)cc1	-2.0	28.6	-12.6	0.1	56.1*	4.8	26.9
COc1ccc(NC(=O)c2onc(C)c2Cl)cc1OC	-3.5	-0.4	2.7	-1.5	39.3*	1.7	7.5
COCCN1C=C2C(=O)C(C)(OC(=O)C3CCCC3)C(=O)C(c3ccccc3)=C2C=C1CCCC(=O)OC (centres undefined)	-33.5	-13.8	29.8	1.7	45.4*	-6.5	26.4
Cc1ccc[n+](CC(=O)Nc2ccc([N+](=O)[O-])cc2)c1	-4.5	15.0	-6.7	-2.4	91.4*	3.7	94.7*
COc1cccc(NC(=O)CN(C)C(=O)CNC(=O)c2ccc3ccccc3c2)c1	-1.0	.	9.7	1.5	8.0	-2.1	.
Cc1[nH]n(C(N)=S)c(=O)c1C(c1ccccc1)C(C#N)C#N (centres undefined)	-5.3	-6.5	3.6	-2.3	-6.0	-1.1	.
Cc1nc(C)c(-c2csc(N)n2)s1	-6.9	-11.4	-6.6	2.6	39.3*	-2.6	8.7
SMILES	UBC13 inh	UBC9 SUMO inh	Apaf-1 inh	Rin1-Abl PPI inh	GSTO1 counter	PAD4 FP inh	GSTO1 inh conf
CNc1ccc(-c2ccccc2OC)cn1	.	.	.	1.8	.	.	.
O=C(OC1CCc2ccccc2C1=O)c1ccccc1O (centres undefined)	5.1	5.0	14.6	-0.7	53.6*	0.6	47.5*
Cc1cccc(-c2ocnc2C(=O)Nc2ncc(C)s2)c1	.	.	.	-2.7	.	.	.
COc1ccc(S(=O)(=O)Cc2ccc(C(=O)NCc3ccco3)o2)cc1	-2.0	15.3	0.1	-3.5	3.5	-1.6	.
CCC(NC(C)C)C(O)c1ccc(O)c(O)c1 (centres undefined)	19.4	3.1	-0.9	-1.8	50.0*	-3.0	2.4
COc1cc(OC)c(/C=N/NC(=O)c2ccc(NC(C)=O)cc2)cc1Br	-3.0	50.4*	2.4	1.1	.	.	.
Cc1cc(O)c(N)c(C)c1Cl	5.4	-7.5	1.2	3.7	46.0*	2.1	2.9
Cc1sc(NC(=O)CCl)c(C(=O)c2ccccc2)c1C	-0.3	-5.7	23.6	-3.6	74.3*	0.2	97.1*
COc1ccc(/C=C2\SC(=O)N(CCNC(=O)C3=COCCO3)C2=O)cc1	-5.9	.	2.4	-6.3	41.7*	-1.0	8.8
Cc1ccc(NS(=O)(=O)c2ccc3c(c2)oc(=O)n3C)cc1	2.8	7.7	-0.2	1.3	.	.	.
CCOc1cccc(CNc2ccc(O)cc2)c1OCc1ccc(Cl)cc1	-0.7	32.2	31.8	-0.4	75.5*	-11.3	4.3
O=C1NC(=S)S/C1=C\c1ccc(SCc2ccccc2)o1	.	37.7	.	3.6	19.1	-12.7	.
O=[N+]([O-])c1c(NCCO)cc(N2CCC3(CC2)OCCO3)c2nonc12	-22.7	98.3	-8.1	-5.0	-5.6	-7.0	.
Cc1ccc(NCc2ccccc2OCc2ccccc2F)cc1	1.2	-16.4	12.0	-5.5	7.2	-5.3	.
COc1ccc(C2=CC3=C(Br)C(=O)C(C)(OC(=O)C4CCCC4)C(=O)C3=CO2)cc1 (centres undefined)	-6.4	7.6	7.4	1.3	38.7*	-9.7	24.9
O=C(O)c1ccc2cccc(O)c2n1	-22.9	-23.5	-19.7	2.8	39.2*	-0.9	22.2
COCCCn1c(C(=O)N2CC(C)OC(C)C2)cc2c(=O)n3ccccc3nc21 (centres undefined)	11.2	54.3*	7.9	1.8	-0.4	-2.2	.
COC(=O)CCCC1=CC2=C(c3ccccc3)C(=O)C(C)(OC(=O)C3CCCC3)C(=O)C2=CN1C1CCCCC1 (centres undefined)	-23.1	-1.8	26.9	0.5	38.4*	-5.3	16.9
O=C(CCNS(=O)(=O)c1ccc(Br)cc1)NCc1ccc(Cl)cc1	6.1	.	-4.7	-0.2	6.6	-2.0	.
O=S(=O)(c1ccc2nc(-c3ccco3)c(-c3ccco3)nc2c1)N1CCOCC1	-34.6	84.1*	77.3*	-0.2	48.3*	-5.4	20.7
CCOC(=O)NC1(Nc2cccc(Cl)c2)Oc2ccccc2O1	.	2.4	.	-1.0	56.0*	-0.4	3.9
O=C(CNC(=O)c1ccc(Br)o1)NNC(=O)c1ccccc1O	-1.3	.	-5.1	-0.1	33.0	-4.3	.
O=C(CNC(=O)c1cccnc1)N=Nc1c(O)[nH]c2c(Br)cc(Br)cc12	-19.7	5.6	5.0	-0.8	85.0*	-2.0	40.6*
O=C1NNC(c2ccccc2)=N/C1=C\c1ccco1	-19.3	-0.3	-18.7	1.3	22.1	1.0	.
